≈ marks a conversion by molar mass, not a printed value. Calls of active or inactive are those of the source.

By IC50 is commonly meant the midpoint of a concentration-inhibition curve. Usually Emax stands for the maximal effect, on the per cent scale that the assay sets. Usually EC50 stands for the midpoint of the concentration-response curve. As usually defined, the Tmax is the time at which the peak concentration occurs. A word on the Cmax: it is the peak of the concentration-time curve. What is called solubility is the concentration that dissolves in the medium under given conditions. A lower solubility goes with little dissolved substance. By AUC(0-t) is commonly meant the area under the concentration-time curve up to a stated or last time point. Read a high AUC(0-t) as more exposure. In general, half-life refers to how long it takes for the measured level to halve.

Data set [1] deals with T1, Cannabinoid receptor 2 (Homo sapiens, UniProt P34972). Put plainly: Displacement of [3H]CP-55940 from human recombinant CB2 receptor expressed in CHO cells. The class given is cell-based. (In general: Displacement assays read how much labelled ligand stays bound in the presence of the test substance.)
Data set [2] has as its target T1, Cannabinoid receptor 2. As to the kind of experiment: Agonist activity at human recombinant CB2 receptor expressed in CHO cells by [35S]GTP-gamma-S binding assay relative to CP-55940. The class given is functional, cell-based. The essentials:
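Membranes from CHO cells expressing human CB2 (5 µg/well) in Hepes buffer pH 7.4 with 100 mM NaCl, 3 mM MgCl2, 0.2% BSA, 3 µM GDP and 30 µg/mL saponin. Preincubated with compound for 30 min at 30 °C, then 0.1 nM [35S]GTPγS added for a further 30 min at 30 °C. Filtered and counted. Nonspecific binding defined with 10 µM GTPγS. Emax expressed relative to the maximal response to CP 55,940.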

Data set [3] addresses T1, Cannabinoid receptor 2. As to the kind of experiment: Agonist activity at human recombinant CB2 receptor expressed in CHO cells by [35S]GTP-gamma-S binding assay. The class given is functional, cell-based. The essentials: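 Membranes from CHO cells expressing human CB2 (5 µg/well) in Hepes buffer pH 7.4 with 100 mM NaCl, 3 mM MgCl2, 0.2% BSA, 3 µM GDP and 30 µg/mL saponin. Preincubated with compound for 30 min at 30 °C, then 0.1 nM [35S]GTPγS added for a further 30 min at 30 °C. Filtered and counted. Nonspecific binding defined with 10 µM GTPγS.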
(In general: GTPγS is a poorly hydrolysed GTP analogue; its binding reports G protein activation.)

In data set [4] the target is T2, Cannabinoid receptor 1 (Homo sapiens, UniProt P21554). Put plainly: Displacement of [3H]CP-55940 from human recombinant CB1 receptor expressed in CHO cells. The class given is cell-based.
The species entered for another data set is Homo sapiens. As to the kind of experiment: Selectivity for human CB2 receptor over human CB1 receptor.
Data set [5] is described as follows: Tmax in Sprague-Dawley rat at 10 mg/kg, po. In kind it is ADME, organism-based. As to conditions: in vivo. Also noted: dose 10 mg/kg, route oral. The essentials: (§1)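 Male Sprague–Dawley rats, 7–8 weeks old, dosed orally at 10 mg/kg. Blood taken from the tail vein and plasma stored at -80 °C. Plasma protein-precipitated with acetonitrile/methanol (9:1) containing internal standard, then quantified by LC-MS/MS (ESI, positive MRM). LLOQ 1 ng/mL. Mean ± SD of three animals.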

The nature of data set [6]: Plasma concentration in Sprague-Dawley rat at 10 mg/kg, po after 1.67 hrs. In kind it is ADME, organism-based. Also noted: dose 10 mg/kg, route oral. The gist of the method: as §1
A short description of data set [7]: Solubility in water at 25 degC. In kind it is physicochemical. The gist of the method: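 Excess compound shaken in water at room temperature for 24 h, then centrifuged for 10 min at 25 °C. Supernatant diluted in 50% aqueous acetonitrile and quantified by reversed-phase HPLC with UV detection at 230 nm.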
A short description of data set [8]: Metabolic stability in Sprague-Dawley rat liver microsomes after 15 mins. The class given is ADME, Microsome. The note with it: read-out: Stability. The gist of the method: (§2)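 Compound at 5 µM final incubated for 15 min at 37 °C with human or rat liver microsomes (1.0 mg protein/mL) in phosphate buffer with KCl, pH 7.4, plus an NADPH-generating system. Stopped with DMSO, centrifuged, and the remaining compound measured by LC-MS/MS. Run in triplicate.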
(In general: Liver microsomes are vesicles of endoplasmic reticulum, rich in cytochrome P450 enzymes.)

Data set [9] relates to Rattus norvegicus. Put plainly: Reversal of mechanical hyperalgesia in Wistar rat at 10 mg/kg, po after 1 hr by Randall-Selitto test. The class given is functional, organism-based. Also noted: dose 10 mg/kg. The essentials: (§3)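 Male Wistar rats (200–220 g) given 0.1 mL of 20% yeast suspension into the right hind paw plantar surface. Control paw-withdrawal threshold read by algesiometer 2 h after yeast, then compound given orally in 5% gum arabic vehicle. Threshold re-read at 1 and 3 h. Result expressed as %MPE. Seven rats per group; Dunnett's test versus vehicle.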

Data set [10] in a line: Metabolic stability in human liver microsomes after 15 mins. As to conditions: read-out: Stability. The class given is ADME, Microsome. The essentials:
as §2

For data set [11], the target named is T3, Cannabinoid receptor 2 (Rattus norvegicus, UniProt Q9QZN9).
T3 sequence (Q9QZN9 whole entry): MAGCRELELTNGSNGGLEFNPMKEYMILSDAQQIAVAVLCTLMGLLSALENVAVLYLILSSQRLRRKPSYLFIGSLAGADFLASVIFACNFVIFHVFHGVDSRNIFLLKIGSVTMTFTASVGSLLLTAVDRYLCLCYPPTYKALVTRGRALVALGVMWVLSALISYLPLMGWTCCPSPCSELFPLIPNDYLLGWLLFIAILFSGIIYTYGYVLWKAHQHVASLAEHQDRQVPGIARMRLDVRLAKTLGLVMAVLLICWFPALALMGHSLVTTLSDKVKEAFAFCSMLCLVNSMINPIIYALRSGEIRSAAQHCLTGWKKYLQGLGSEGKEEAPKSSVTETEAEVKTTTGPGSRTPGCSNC
Put plainly: Displacement of [3H]CP-55940 from […] receptor in Sprague-Dawley rat spleen membrane. The class given is cell membranes. The gist of the method: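 Rat spleen membranes (100 µg/well) from male Sprague–Dawley rats in Tris-HCl buffer pH 7.4 with 5 mM EDTA, 5 mM MgCl2 and 0.2% BSA. Incubated with varying compound concentrations and 0.57 nM [3H]CP 55,940 at 25 °C for 120 min. Filtered and counted. Nonspecific binding defined with 2 µM CP 55,940.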

Data set [12] has as its system Rattus norvegicus. As to the kind of experiment: Reversal of mechanical hyperalgesia in Wistar rat at 30mg/kg, po after 1 hr by Randall-Selitto test. In kind it is functional, organism-based. The gist of the method: as §3
Data set [13] can be described thus: AUC (0 to 8 hrs) in Sprague-Dawley rat at 10 mg/kg, po. Also noted: time < 8 hr, dose 10 mg/kg, route oral. The class given is ADME, organism-based. As to conditions: plasma.
Data set [14] can be described thus: Half life in Sprague-Dawley rat at 10 mg/kg, po. In kind it is ADME, organism-based. Also noted: dose 10 mg/kg, route oral. The note with it: in vivo. The gist of the method:
as §1

The target in data set [15] is T1, Cannabinoid receptor 2. Put plainly: Agonist activity at CB2 receptor. The class given is functional. The essentials: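 [³⁵S]GTPγS binding on membranes of CHO cells expressing human CB2. Buffer 20 mM Hepes, 100 mM NaCl, 3 mM MgCl2, 0.2% BSA, 3 µM GDP, 30 µg/mL saponin, pH 7.4. Membranes (5 µg/well) preincubated with compounds 30 min at 30 °C, then 0.1 nM [³⁵S]GTPγS added for 30 min at 30 °C. Filtration and scintillation counting; nonspecific binding with 10 µM GTPγS. EC50 derived; Emax relative to CP 55,940 maximum.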

Data set [16] has as its target T2, Cannabinoid receptor 1. Put plainly: Agonist activity at CB1 receptor. In kind it is functional.
For data set [17], the target named is T1, Cannabinoid receptor 2. As to the kind of experiment: Binding affinity to CB2 receptor.
Data set [18] has as its target T2, Cannabinoid receptor 1. As to the kind of experiment: Binding affinity to CB1 receptor.

T2 sequence (P21554 whole entry): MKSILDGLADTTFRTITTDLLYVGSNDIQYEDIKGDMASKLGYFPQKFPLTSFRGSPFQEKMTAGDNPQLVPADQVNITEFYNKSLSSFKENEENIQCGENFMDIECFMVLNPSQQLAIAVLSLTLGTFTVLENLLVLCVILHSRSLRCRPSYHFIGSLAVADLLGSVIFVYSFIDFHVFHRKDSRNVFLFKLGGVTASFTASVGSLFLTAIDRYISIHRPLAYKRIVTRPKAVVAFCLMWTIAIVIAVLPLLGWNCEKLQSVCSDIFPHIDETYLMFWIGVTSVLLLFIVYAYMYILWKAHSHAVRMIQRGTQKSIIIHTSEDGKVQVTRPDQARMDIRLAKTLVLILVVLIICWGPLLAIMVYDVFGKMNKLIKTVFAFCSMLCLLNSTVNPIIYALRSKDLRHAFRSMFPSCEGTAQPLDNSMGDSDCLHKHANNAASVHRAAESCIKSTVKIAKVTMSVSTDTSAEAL
T1 sequence (P34972 whole entry): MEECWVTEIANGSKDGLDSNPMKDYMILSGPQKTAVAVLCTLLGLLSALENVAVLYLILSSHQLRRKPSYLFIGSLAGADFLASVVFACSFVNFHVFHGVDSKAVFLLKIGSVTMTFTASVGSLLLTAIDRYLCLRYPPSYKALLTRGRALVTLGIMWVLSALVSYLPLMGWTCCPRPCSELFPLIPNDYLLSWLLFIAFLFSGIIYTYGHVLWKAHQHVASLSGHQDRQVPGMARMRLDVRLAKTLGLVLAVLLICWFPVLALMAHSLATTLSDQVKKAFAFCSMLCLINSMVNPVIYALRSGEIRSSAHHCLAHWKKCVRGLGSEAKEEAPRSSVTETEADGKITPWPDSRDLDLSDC

As for `CC(C)(C)c1nn(CC2CC2)/c(=N/C(=O)c2cccc(C(F)(F)F)c2)s1`, on Cannabinoid receptor 2 [1], the IC50 came out at 300 nM.

Consider `Cc1ccc(C(F)(F)F)cc1C(=O)/N=c1\cc(C(C)(C)C)n(C)n1CC1CC1`, for which the IC50 on Cannabinoid receptor 2 [1] was determined as 88 nM.

`CC(C)OCCn1/c(=N/C(=O)c2cccc(C(F)(F)F)c2F)cc(C(C)(C)C)n1C`: the IC50 on Cannabinoid receptor 2 [1] came to 2.6 nM; at Cannabinoid receptor 1 [4] it was 760 nM. On Cannabinoid receptor 2 [2], the Emax was determined as 76%. The EC50 on Cannabinoid receptor 2 [3] worked out at 0.85 nM.

Take `CCOCCn1/c(=N/C(=O)c2cccc(C(F)(F)F)c2F)cc(C(C)(C)C)n1C`: the IC50 on Cannabinoid receptor 2 [1] is 3.7 nM; at Cannabinoid receptor 1 [4] it was 870 nM. The maximum response (Emax) at Cannabinoid receptor 2 [2] was 82%. Further, the EC50 on Cannabinoid receptor 2 [3] came to 1.1 nM.

As for `Cn1c(C(C)(C)C)c/c(=N\C(=O)c2cccc(C(F)(F)F)c2F)n1CC1CCCC1`, the Emax on Cannabinoid receptor 2 [2] amounted to 67%. Also, the EC50 at Cannabinoid receptor 2 [3] was 0.79 nM. Also, the IC50 at Cannabinoid receptor 1 [4] was 810 nM.

On to `Cc1c(C(=O)/N=c2\cc(C(C)(C)C)n(C)n2CC2CC2)cccc1C(F)(F)F`, for which the IC50 is 11 nM at Cannabinoid receptor 2 [1] and 1300 nM at Cannabinoid receptor 1 [4]. Moreover, the Emax at Cannabinoid receptor 2 [2] is 73%. In addition, the concentration for a half-maximal effect (EC50) on Cannabinoid receptor 2 [3] was 4.4 nM.

For `Cn1c(C(C)(C)C)c/c(=N\C(=O)c2cccc(C(F)(F)F)c2F)n1CC1CC1`, the IC50 on Cannabinoid receptor 2 [1] worked out at 2.9 nM; at Cannabinoid receptor 2 [11] it was 1.4 nM; at Cannabinoid receptor 1 [4], 4000 nM. Also, the Ratio IC50 in the data set filed under Homo sapiens worked out at 1400. Also, the Tmax in data set [5] is 1.67 h. In data set [6], this molecule returned a Cmax of 545 ng/mL. Also, the Emax on Cannabinoid receptor 2 [2] came to 85%. In addition, in data set [7], the solubility was determined as 59 µg/mL (≈ 148 µM). For the same molecule, the remaining at 0.25 h in [8] came to 86%; in [10], 92%. Further, the outcome in the data set with Rattus norvegicus [9] and in the data set with Rattus norvegicus [12] was Active. Besides, on Cannabinoid receptor 2 [3], the EC50 came to 1.8 nM. The molecule also came in with an area under the curve AUC(0-t) at 8 h in data set [13] of 2160 ng·h/mL. The molecule further showed a half-life in data set [14] of 2.47 h.

`Cn1c(C(C)(C)C)c/c(=N\C(=O)c2cccc(C(F)(F)F)c2Cl)n1CC1CC1`: the IC50 on Cannabinoid receptor 2 [1] stood at 3.7 nM; on Cannabinoid receptor 1 [4], 2200 nM. The Emax on Cannabinoid receptor 2 [2] was found to be 82%. Also, the EC50 at Cannabinoid receptor 2 [3] amounted to 1.5 nM.

For `Cn1c(C(C)(C)C)c/c(=N\C(=O)c2cccc(C(F)(F)F)c2F)n1CC1CCC1`, the IC50 on Cannabinoid receptor 2 [1] came out at 1.7 nM; at Cannabinoid receptor 1 [4] it was 940 nM. Also, the Emax at Cannabinoid receptor 2 [2] came to 96%. The EC50 at Cannabinoid receptor 2 [3] is 0.32 nM.

On to `Cc1c(C(C)C)o/c(=N\C(=O)c2cccc(C(F)(F)F)c2)n1CC1CC1`, for which, at Cannabinoid receptor 2 [1], the half-inhibitory concentration (IC50) came out at 24 nM.

Turning to `Cc1c(C(C)(C)C)s/c(=N\C(=O)c2cccc(C(F)(F)F)c2)n1CC1CC1`, the Ratio IC50 in the data set listed under Homo sapiens worked out at 270. This molecule also came in with a solubility in data set [7] of less than 0.1 µg/mL.

For the molecule `CC(C)(C)c1c/c(=N\C(=O)c2cccc(C(F)(F)F)c2)n(CC2CC2)s1`, at Cannabinoid receptor 2 [1], the IC50 amounted to 9.5 nM.

Regarding `O=C(NCC1CCOCC1)c1cnc(Nc2ccc(Cl)cc2Cl)nc1C(F)(F)F` [GW842166X], the EC50 at Cannabinoid receptor 2 [15] was 50 nM; on Cannabinoid receptor 1 [16], more than 30000 nM.

For `CC1(C)C(C(=O)c2cn(CCN3CCOCC3)c3ccccc23)C1(C)C`, the 50% inhibitory concentration (IC50) on Cannabinoid receptor 2 [17] is 0.77 nM.

Regarding `Cn1c(C(C)(C)C)c/c(=N\C(=O)c2cccc(C(F)(F)F)c2)n1CC1CC1`, the concentration for half-maximal inhibition (IC50) on Cannabinoid receptor 2 [1] stood at 51 nM.

Turning to `CN1CCCCC1Cn1cc(C(=O)c2cc([N+](=O)[O-])ccc2I)c2ccccc21` (stereo not given), the IC50 at Cannabinoid receptor 2 [17] was found to be 3.4 nM; on Cannabinoid receptor 1 [18] it was 280 nM.

With `CC(C)(C)c1c/c(=N\C(=O)c2cccc(C(F)(F)F)c2)n(CC2CC2)o1`, on Cannabinoid receptor 2 [1], the IC50 is 46 nM.

Turning to `Cn1c(C(C)(C)C)c/c(=N\C(=O)c2cc(C(F)(F)F)ccc2F)n1CC1CC1`, the IC50 is 23 nM on Cannabinoid receptor 2 [1] and 3700 nM on Cannabinoid receptor 1 [4]. In addition, the maximal response (Emax) at Cannabinoid receptor 2 [2] is 90%. For the same molecule, the EC50 on Cannabinoid receptor 2 [3] is 8.8 nM.

These data come from ChEMBL document CHEMBL1143973, “Imine derivatives as new potent and selective CB2 cannabinoid receptor agonists with an analgesic action” (Bioorg Med Chem, 2008).
